Measured values of several laboratories.
Protocols differ between the studies behind these lines.
Target: Activated CDC42 kinase 1 (TNK2, Homo sapiens, UniProt Q07912)

| SMILES | test | conditions | quantity | value |
| --- | --- | --- | --- | --- |
| O=c1[nH]c2ccccc2n1C1CCN(Cc2ccc(-c3[nH]c4cc5ncnc5cc4nc3-c3ccccc3)cc2)CC1 | cell-free assay | 0.5 µM | remaining signal | 92.3% |
| Cn1cc(-c2cc(F)cc(N3CCn4c(cc5c4CCCC5)C3=O)c2CO)cc(Nc2ccc(N3CCN(C4COC4)CC3)cn2)c1=O | enzyme activity, inhibitor | 0.1 µM | inhibition | 1% |
| COc1cc(Nc2ncc(F)c(Nc3ccc4c(n3)NC(=O)C(C)(C)O4)n2)cc(OC)c1OC | binding | 10 µM | inhibition | 99% |
| COc1ncccc1-c1cnn2ccc(N3CCN(C(=O)OC(C)C)CC3)nc12 | binding, competition with immobilised ligand | 1 µM | remaining binding | 94% |
| Nc1ncc(-c2nc(N3CCOCC3)nc(N3CCOCC3)n2)c(C(F)F)n1 | binding, competition with immobilised ligand | 10 µM | remaining binding | 85% |
| Cn1cncc1[C@](O)(COc1ccc(C#N)cc1-c1ccc(OC(F)(F)F)cc1)c1ccc(C#N)cc1 | cell-free assay, competition with immobilised ligand | 1 µM | remaining binding | 100% |
| CC(C)(C)c1cc(C=C(C#N)C#N)cc(Br)c1O | enzyme activity, inhibitor | 0.5 µM | remaining activity | 93.1% |
| Cn1cc(-c2cccc(N3CCc4c(sc5c4CC(C)(C)C5)C3=O)c2CO)cc(Nc2ccncn2)c1=O | enzyme activity, inhibitor | 1 µM | inhibition | 0% |
| COc1cc(Cl)c(C(=O)N[C@@H](CN[C@H]2CC[C@@H](N)CC2)Cc2ccc(C#N)cc2)cc1-c1ccc(CN[C@H](C)c2ccc(C)cc2)o1 | enzyme activity, inhibitor | 1 µM | remaining activity | 107% |
